Assay outcomes from PubChem BioAssay.
Hits are enriched below; roughly 4.5% of the tested compounds scored in any of these assays.
OX1R antag-1: blocks the human orexin 1 receptor | O43613 | inhibition, % at 6.6 µM | 1.8% of 330,000 active | OX1R-expressing cells, FRET antagonist read-out; in the data active = inhibition mostly above about 38%, no sharp cut-off; inactive = mostly below about 40%
TAAR1 ag: human TAAR1 agonism. CHO RD-HGA16 TAAR1, Fluo-8 calcium fluorescence; vehicle wells 0%, saturating PEA agonist 100%. activation, % at 3 µM. 0.99% of 360,000 active;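 active = activation above the mean activation of all test compounds in the run plus 3 SD, cut at about 38% in these data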
Target sequence (Q96RJ0 whole entry, looked up): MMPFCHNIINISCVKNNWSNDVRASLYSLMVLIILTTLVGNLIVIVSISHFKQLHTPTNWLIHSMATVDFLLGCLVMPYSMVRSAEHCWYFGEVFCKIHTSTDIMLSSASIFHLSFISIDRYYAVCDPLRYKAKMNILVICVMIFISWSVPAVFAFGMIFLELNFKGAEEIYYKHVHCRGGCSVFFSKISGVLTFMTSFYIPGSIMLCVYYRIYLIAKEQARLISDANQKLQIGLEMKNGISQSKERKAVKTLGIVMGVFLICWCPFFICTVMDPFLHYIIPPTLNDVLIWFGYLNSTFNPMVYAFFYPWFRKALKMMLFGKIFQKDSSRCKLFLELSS
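Assay system – CHO-derived RD-HGA16 cells with stable Gα16 and human TAAR1 · Compound dosing – one-point dosing at 3 µM (nominal) · Incubation – 17-24 h seeding, 75 min 37 °C dye, 30 min RT · Measured by – kinetic Fluo-8 calcium fluorescence · Control set – DMSO vehicle as 0%, PEA at EC100 as 100% · Repeats – single well for each compound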
OX1R antag-2: antagonists of human orexin 1 receptor; 0.43% of 330,000 active; AID 434989; CHO/OX1R cells, Fluo-8 calcium fluorescence, orexin A; inhibition, % at 5 µM;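 active = inhibition above its plate's threshold, mean inhibition of all tested compounds on the plate plus 3 SD, cut at about 37% in these data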
CHO parental Ca: counter-screen for OX1R antagonists: effect in parental CHO cells. parental CHO-K1, ATP-induced calcium, Fluo-8 fluorescence. 0.63% of 330,000 active. inhibition, % at 5.6 µM. AID 463079;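 active = inhibition above that plate's mean sample inhibition plus 3 SD, cut at about 26% in these data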
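Assay system – parental CHO cells · Reagent – ATP stimulus · Detection – intracellular calcium via Fluo-8 no-wash fluorescent dye · Evaluation – percent inhibition of ATP-evoked calcium rise, normalized to controls · Controls – ATP wells versus no-ATP DMSO wells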
TAAR1 antagonist: antagonists of human TAAR1 | Q96RJ0 | CHO RD-HGA16 TAAR1, Fluo-8 calcium fluorescence, antagonist | inhibition, % at 3 µM | 1.5% of 360,000 active;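 active = inhibition above a per-plate cutoff, the mean inhibition of test compounds on that plate plus 3 SD, cut at about 49% in these data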
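Assay system: RD-HGA16 CHO cells with stable hTAAR1 and Gα16 / Reagent: EC80 β-phenethylamine stimulus / Doses: 3 µM, single point / Timing: dye loading 75 min at 37 °C, then 30 min room temperature / Measured by: Fluo-8 intracellular calcium dye fluorescence, real-time kinetic reads / Controls: vehicle wells and EC80 agonist wells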
GPR7 antagonist: blocks human GPR7 receptor signaling; GPR7-expressing cells, fluorescence antagonist assay; inhibition, % at 4.4 µM; 1.1% of 290,000 active; AID 1861; in the data active = inhibition above about 16%, passing the limit was not always enough;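 also: cells stimulated with the agonist NPW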
Target sequence (P48145 whole entry, looked up): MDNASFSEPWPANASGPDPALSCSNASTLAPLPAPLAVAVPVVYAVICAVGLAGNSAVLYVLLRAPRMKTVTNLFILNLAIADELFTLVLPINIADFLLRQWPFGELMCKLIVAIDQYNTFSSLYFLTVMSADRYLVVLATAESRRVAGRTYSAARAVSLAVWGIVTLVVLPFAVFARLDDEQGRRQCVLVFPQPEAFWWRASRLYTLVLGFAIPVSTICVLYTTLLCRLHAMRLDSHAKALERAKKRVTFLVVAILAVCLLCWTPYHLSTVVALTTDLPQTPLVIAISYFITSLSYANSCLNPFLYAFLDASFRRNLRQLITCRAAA
GPR7 antag cf: confirmation of human GPR7 antagonists; shares compounds with GPR7 antagonist; GPR7-expressing cells, calcium fluorescence antagonist mode; inhibition, % at 4.4 µM; 52% of 2,400 active; in the data active = inhibition above about 24%;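 also: stimulated with the GPR7 agonist NPW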
MCHR1 antagonist: MCHR1 (human) antagonism in GPR7 counter-screen; shares compounds with GPR7 antagonist; MCHR1-expressing cells, fluorescence antagonist assay; inhibition, % at 4.4 µM; 62% of 2,400 active; in the data active = inhibition above about 22%
Each line names hits and unclear results; the compound was inactive in the other large screens (follow-up assays come after a bar, where shown).

O=C(NCc1cccs1)C1CCN(S(=O)(=O)c2ccc(Br)s2)CC1	none
Cc1ccc(/C=N/NC(=O)c2nn(C)cc2Cl)cc1	none
Cc1ccc(SC(c2ccc(C)cc2)C(Cn2cncn2)C(=O)c2ccccc2)cc1 (stereo unspecified)	GPR7 antagonist 26.2 | GPR7 antag cf inactive | MCHR1 antagonist inactive
O=C(Nc1ccc(OC(F)F)cc1)Nc1cccc(C(F)(F)F)c1	OX1R antag-1 45.1, OX1R antag-2 49.7, CHO parental Ca 60.1, GPR7 antagonist 39.0 | GPR7 antag cf 53.8 | MCHR1 antagonist 68.0
CCOc1ccc(Oc2c(/C=N/NC(=O)COc3ccccc3OC)c(C)nn2-c2ccccc2)cc1	GPR7 antagonist 35.4 | GPR7 antag cf 32.7 | MCHR1 antagonist 47.3
CCc1ccc(-n2c(SCC(=O)N3Cc4ccccc4CC3C(=O)O)nnc2-c2ccncc2)cc1 (stereo unspecified)	GPR7 antagonist 21.4 | GPR7 antag cf inactive | MCHR1 antagonist inactive
CC1=NN2C(=N)/C(=C\c3cc(C)n(-c4ccccc4)c3C)C(=O)N=C2S1	none
Cc1ccccc1NC(=O)Cn1nnc(S(=O)(=O)c2ccc(C(C)(C)C)cc2)c1N	GPR7 antagonist 27.6 | GPR7 antag cf 33.9 | MCHR1 antagonist inactive
COC(=O)c1c(C)[nH]c(C(=O)OCC(=O)c2c(N)n(CC(C)C)c(=O)n(C)c2=O)c1C	none (no result: GPR7 antagonist)
COc1ccc(/C=C2/SC(=S)N(CCC(=O)Nc3cccnc3)C2=O)cc1OC	none (no result: OX1R antag-1, OX1R antag-2, CHO parental Ca, GPR7 antagonist)
COc1ccc(C(CNC(=O)c2cccc(NS(=O)(=O)c3ccccc3)c2)N(C)C)cc1 (stereo unspecified)	none
Cc1ccc(S(=O)(=O)N2CCN(S(=O)(=O)c3ccccc3Br)CC2)cc1	none (no result: GPR7 antagonist)
COCCNC(=S)N1CCC(c2nc(-c3ccc(N(C)C)cc3)no2)CC1	none
COc1ccccc1-c1ccc(SCc2cccc(F)c2)nn1	GPR7 antagonist 29.0 | GPR7 antag cf 35.9 | MCHR1 antagonist 55.6
O=C1c2cccc3c(N4CCCCC4)ccc(c23)C(=O)N1CCO	none
O=[N+]([O-])c1ccc(O)c(CNCc2ccccc2)c1	none (no result: OX1R antag-1, OX1R antag-2, CHO parental Ca, GPR7 antagonist)
Cc1c(NC(=O)c2cc(-c3ccc(F)cc3)on2)c(=O)n(-c2ccccc2)n1C	none
Cc1ccc2nc(N3CCN(C)CC3)c(C#N)cc2c1	none
CCc1cc(C(=O)OC)c(NC(=O)CCCC(=O)O)s1	GPR7 antagonist 26.2 | GPR7 antag cf inactive | MCHR1 antagonist inactive
Oc1ccccc1C=NCCN1CCN(CCN=Cc2ccccc2O)C1c1ccccc1O (stereo unspecified)	none (no result: OX1R antag-1, OX1R antag-2, CHO parental Ca, GPR7 antagonist)
COc1ccc(CN2CCN(CC(O)Cn3c4ccccc4c4ccccc43)CC2)cc1 (stereo unspecified)	GPR7 antagonist 23 | GPR7 antag cf 47 | MCHR1 antagonist 68
CCCN(CC(=O)Nc1ccccc1C)C(=O)c1cccc(S(=O)(=O)N2CCc3ccccc3C2)c1	TAAR1 antagonist 59.2, GPR7 antagonist 30.5 | GPR7 antag cf 27.9 | MCHR1 antagonist 55.0
N#C/C(=C\c1c(Oc2ccccc2Cl)nc2ccccn2c1=O)C(=O)NC1CCS(=O)(=O)C1 (stereo unspecified)	none
O=C(NCc1cccnc1)C1C2C=CC(C2)C1C(=O)Nc1cccc(C(F)(F)F)c1 (stereo unspecified)	none (no result: OX1R antag-1, OX1R antag-2, CHO parental Ca, GPR7 antagonist)
Cc1c(C(=O)N2CC3(CC(c4cccc(NC(=O)[C@H]5CCC(=O)N5)c4)=NO3)C[C@@H]2C(N)=O)cc([N+](=O)[O-])cc1[N+](=O)[O-] (stereo partly specified)	none (no result: GPR7 antagonist)
c1ccc(COc2ccc(-c3sc(Nc4ccccc4)n[n+]3-c3ccccc3)cc2)cc1	none (no result: TAAR1 ag, TAAR1 antagonist)
CSc1nc(N)nc(SCC(=O)Nc2cccc(F)c2)c1C#N	CHO parental Ca 62.4, GPR7 antagonist 25.7 | GPR7 antag cf inactive | MCHR1 antagonist 63.6
O=C(Cc1n[nH]c(=O)c2ccccc12)N1CCN(c2ccc(F)cc2)CC1	GPR7 antagonist 21.7 | GPR7 antag cf inactive | MCHR1 antagonist inactive
Cc1cccc(-c2cc(C(=O)Nc3ccncc3)c3ccccc3n2)c1	none (no result: OX1R antag-1, OX1R antag-2, CHO parental Ca)
CCN(CC)S(=O)(=O)c1ccc(NC(=O)Nc2cccc(C(F)(F)F)c2)cc1	CHO parental Ca 34.9, GPR7 antagonist 27.1 | GPR7 antag cf 41.1 | MCHR1 antagonist 56.6
CCOC(=O)CSc1nc(N)c(C#N)c(-c2ccc(OCC)cc2)c1C#N	GPR7 antagonist 22.0 | GPR7 antag cf inactive | MCHR1 antagonist 21.8
O=C(c1nnsc1S(=O)c1ccc(Cl)cc1)N1CCOCC1 (stereo unspecified)	GPR7 antagonist 25.3 (no result: OX1R antag-1, OX1R antag-2, CHO parental Ca) | GPR7 antag cf 36.8 | MCHR1 antagonist 92.1
Cn1c(=O)c([N+](=O)[O-])c(Cl)c2ccccc21	GPR7 antagonist 26.3 (no result: OX1R antag-1, OX1R antag-2, CHO parental Ca) | GPR7 antag cf 51.0 | MCHR1 antagonist 76.2
CC(=O)c1c(C)[nH]c(C(=O)OC(C)C(=O)NC2CCCCC2)c1C (stereo unspecified)	none (no result: OX1R antag-1, OX1R antag-2, CHO parental Ca, GPR7 antagonist)
CCOC(=O)C1CCCN(C(=O)Cn2c(=O)c3cccn3c3cccnc32)C1 (stereo unspecified)	none
COc1ccc(N(C)S(=O)(=O)c2cccc(C(=O)N(C)Cc3ccc(C)o3)c2)cc1	GPR7 antagonist 25 | GPR7 antag cf 31 | MCHR1 antagonist 26
CCOc1c(Br)cc(/C=C(\C#N)C(=O)NC2CC2)cc1OC	GPR7 antagonist 24.2 | GPR7 antag cf 47.3 | MCHR1 antagonist 41.2
COC(=O)C1=C(C)N(Cc2ccccc2)C(=NCc2cccc(C(F)(F)F)c2)N[C@H]1c1cccc(F)c1	TAAR1 ag 41.5, GPR7 antagonist 37.5 | GPR7 antag cf 70.1 | MCHR1 antagonist 71.2
Cc1ccc(/C=C/C(=O)c2ccc([N+](=O)[O-])o2)cc1	none (no result: GPR7 antagonist)
CC1(c2ccccc2)NC(=O)N(CC(=O)Nc2ccc(S(=O)(=O)NC3=NCCCCC3)cc2)C1=O (stereo unspecified)	none (no result: OX1R antag-1, OX1R antag-2, CHO parental Ca, GPR7 antagonist)
Cc1nc(NC(=O)C(C)(C)C)sc1-c1nc(N)sc1-n1cc(-c2ccccc2)nn1	none (no result: OX1R antag-1, OX1R antag-2, CHO parental Ca, GPR7 antagonist)
CN1CCC(N(C)CC(=O)Nc2cccc(Oc3ccccc3)c2)CC1	GPR7 antagonist 27.5 | GPR7 antag cf inactive | MCHR1 antagonist inactive
CC(C)CCNC(=O)C1CCN(S(=O)(=O)c2ccc3c(c2)CC(C)N3C(=O)C2CC2)CC1 (stereo unspecified)	GPR7 antagonist 25.1 | GPR7 antag cf inactive | MCHR1 antagonist inactive
NC(Cc1ccc(C(F)(F)F)cc1)c1csc(Nc2ccc(S(N)(=O)=O)cc2)n1 (stereo unspecified)	none (no result: OX1R antag-1, OX1R antag-2, CHO parental Ca, GPR7 antagonist)
Cc1ccc(-c2csc(=Nc3cccnc3)n2CCCn2ccnc2)cc1C	none
CC(C)c1ccc(NC(=O)C(c2ccc3c(c2)OCO3)N2CCCCC2)cc1 (stereo unspecified)	GPR7 antagonist 24 | GPR7 antag cf inactive | MCHR1 antagonist 40
CN1CCN(CCCNC(=O)c2ccc(/C=C3\Sc4ccccc4N(Cc4ccccc4F)C3=O)cc2)CC1	none (no result: OX1R antag-1, OX1R antag-2, CHO parental Ca)
